Data taken from ChEMBL document CHEMBL4619820, “Development of Novel AKR1C3 Inhibitors as New Potential Treatment for Castration-Resistant Prostate Cancer” (J Med Chem, 2020).
Positions count from the first letter of the chain named. Activity calls are given as the source filed them. No cut-off for these calls is given here.

Assays:
[1] = molecular target: T1, Aldo-keto reductase family 1 member C3 (Homo sapiens, UniProt P42330); test: Inhibition of recombinant AKR1C3 (unknown origin) assessed as reduction in S-tetralol-induced dehydrogenase activity by measuring NADPH level
T1 sequence (P42330 whole entry): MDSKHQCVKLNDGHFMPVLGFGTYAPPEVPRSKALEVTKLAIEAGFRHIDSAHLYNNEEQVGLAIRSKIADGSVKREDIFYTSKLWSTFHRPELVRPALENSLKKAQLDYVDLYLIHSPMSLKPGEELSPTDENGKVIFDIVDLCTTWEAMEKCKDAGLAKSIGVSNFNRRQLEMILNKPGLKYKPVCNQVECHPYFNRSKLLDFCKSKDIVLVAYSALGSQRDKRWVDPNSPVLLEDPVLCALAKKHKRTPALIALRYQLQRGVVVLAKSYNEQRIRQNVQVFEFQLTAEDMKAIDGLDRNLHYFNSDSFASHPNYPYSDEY

[2] = molecular target: T2, Androgen receptor (Homo sapiens) (UniProt P10275); test: Agonistic activity at AR in human 22Rv1 cells assessed as effect on cell number at 1 nM by CCK8 assay; assay type: cell-based; conditions: CWR22R
T2 sequence (whole entry): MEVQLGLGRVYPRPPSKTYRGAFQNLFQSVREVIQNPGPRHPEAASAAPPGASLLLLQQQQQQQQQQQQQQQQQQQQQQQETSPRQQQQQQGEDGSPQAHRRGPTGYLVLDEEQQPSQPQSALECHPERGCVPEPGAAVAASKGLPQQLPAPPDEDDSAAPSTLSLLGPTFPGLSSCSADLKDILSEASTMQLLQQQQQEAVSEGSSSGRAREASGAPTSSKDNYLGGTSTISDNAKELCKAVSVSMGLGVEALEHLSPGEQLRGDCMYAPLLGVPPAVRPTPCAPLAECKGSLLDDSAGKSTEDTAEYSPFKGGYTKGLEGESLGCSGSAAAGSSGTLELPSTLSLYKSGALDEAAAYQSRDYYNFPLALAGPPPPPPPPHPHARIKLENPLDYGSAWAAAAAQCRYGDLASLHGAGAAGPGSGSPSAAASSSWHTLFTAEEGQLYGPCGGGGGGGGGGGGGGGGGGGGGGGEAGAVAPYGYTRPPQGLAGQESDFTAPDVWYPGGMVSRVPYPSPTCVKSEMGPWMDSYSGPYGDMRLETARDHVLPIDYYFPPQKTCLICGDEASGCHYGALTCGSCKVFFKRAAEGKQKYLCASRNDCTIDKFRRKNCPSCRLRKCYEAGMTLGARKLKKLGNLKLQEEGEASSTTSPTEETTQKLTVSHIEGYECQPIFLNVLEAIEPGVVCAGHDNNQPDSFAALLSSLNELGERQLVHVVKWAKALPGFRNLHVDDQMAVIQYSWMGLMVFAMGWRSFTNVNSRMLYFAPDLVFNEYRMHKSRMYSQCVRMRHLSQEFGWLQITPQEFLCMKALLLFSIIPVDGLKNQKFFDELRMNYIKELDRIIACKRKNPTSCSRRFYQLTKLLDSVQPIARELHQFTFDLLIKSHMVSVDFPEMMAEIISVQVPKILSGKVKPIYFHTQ

[3] = molecular target: T3, Carbonyl reductase [NADPH] 1 (Homo sapiens, UniProt P16152); test: Inhibition of CBR1 (unknown origin)
T3 sequence (P16152 whole entry): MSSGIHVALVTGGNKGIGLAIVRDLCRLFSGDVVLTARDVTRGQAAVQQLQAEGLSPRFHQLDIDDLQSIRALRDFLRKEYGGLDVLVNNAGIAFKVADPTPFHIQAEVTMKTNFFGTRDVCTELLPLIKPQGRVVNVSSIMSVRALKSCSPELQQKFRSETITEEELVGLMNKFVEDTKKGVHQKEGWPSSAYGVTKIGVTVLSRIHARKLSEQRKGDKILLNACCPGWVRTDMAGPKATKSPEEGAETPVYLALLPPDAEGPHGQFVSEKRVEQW

[4] = molecular target: T4, Aldo-keto reductase family 1 member C1 (Homo sapiens, UniProt Q04828); test: Inhibition of recombinant AKR1C1 (unknown origin) assessed as reduction in S-tetralol-induced dehydrogenase activity by measuring NADPH level
T4 sequence (Q04828 whole entry): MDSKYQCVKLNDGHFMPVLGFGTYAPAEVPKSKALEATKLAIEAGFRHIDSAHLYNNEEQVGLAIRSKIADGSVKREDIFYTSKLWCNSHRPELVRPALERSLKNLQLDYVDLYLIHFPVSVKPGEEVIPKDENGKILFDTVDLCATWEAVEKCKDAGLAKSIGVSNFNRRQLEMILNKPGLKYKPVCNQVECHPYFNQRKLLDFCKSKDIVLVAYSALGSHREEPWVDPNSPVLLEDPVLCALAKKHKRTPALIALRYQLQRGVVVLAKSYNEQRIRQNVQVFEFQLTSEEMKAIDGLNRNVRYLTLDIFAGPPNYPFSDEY

[5] = molecular target: T5, Aldo-keto reductase family 1 member C2 (Homo sapiens, UniProt P52895); test: Inhibition of recombinant AKR1C2 (unknown origin) assessed as reduction in S-tetralol-induced dehydrogenase activity by measuring NADPH level
T5 sequence (P52895 whole entry): T4 sequence (Q04828 whole entry) with T38V, R47H, L54V, C87S, V151M, R170H, Q172L

[6] = molecular target: T6, Aldo-keto reductase family 1 member C4 (Homo sapiens, UniProt P17516); test: Inhibition of recombinant AKR1C4 (unknown origin) assessed as reduction in S-tetralol-induced dehydrogenase activity by measuring NADPH level
T6 sequence (P17516 whole entry): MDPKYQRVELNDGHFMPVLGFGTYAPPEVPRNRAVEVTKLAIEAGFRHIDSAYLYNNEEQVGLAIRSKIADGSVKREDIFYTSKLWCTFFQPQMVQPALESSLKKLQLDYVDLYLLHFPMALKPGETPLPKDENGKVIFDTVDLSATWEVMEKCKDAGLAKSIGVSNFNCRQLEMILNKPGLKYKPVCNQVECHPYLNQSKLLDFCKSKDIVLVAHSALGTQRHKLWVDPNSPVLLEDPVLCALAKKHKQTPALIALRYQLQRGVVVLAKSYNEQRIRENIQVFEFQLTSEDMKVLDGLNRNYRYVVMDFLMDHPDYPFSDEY

[7] = organism: Homo sapiens; test: Ratio of IC50 for inhibition of recombinant AKR1C1 (unknown origin) inhibition of recombinant AKR1C3 (unknown origin)
[8] = organism: Homo sapiens; test: Ratio of IC50 for inhibition of recombinant AKR1C2 (unknown origin) inhibition of recombinant AKR1C3 (unknown origin)
[9] = organism: Homo sapiens; test: Ratio of IC50 for inhibition of recombinant AKR1C4 (unknown origin) inhibition of recombinant AKR1C3 (unknown origin)
[10] = organism: Homo sapiens; test: Ratio of IC50 for inhibition of CBR1 (unknown origin) inhibition of recombinant AKR1C3 (unknown origin)
[11] = tested on: PC-3; test: Inhibition of cell proliferation of human PC3 cells over-expressing AKR1C3 at 1 uM incubated for 72 hrs by alamar blue assay; assay type: functional, cell-based
[12] = tested on: CWR22R; test: Inhibition of pregnenolone-induced cell proliferation of human 22Rv1 cells at 10 uM pre-incubated for 2 hrs before pregnenolone stimulation for 72 hrs by alamar blue assay; assay type: functional, cell-based
Outline: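 22Rv1 cells (AKR1C3- and AR-expressing) pretreated 2 h with agents, then cultured 72 h with 20 nM pregnenolone; viable cell number given as percent of pregnenolone-free control.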

[13] = tested on: CWR22R; test: Inhibition of AR mRNA expression in human 22Rv1 cells at 10 uM pre-incubated for 2 hrs before pregnenolone stimulation for 24 hrs by RT-qPCR analysis; assay type: functional, cell-based
Outline: (§1)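 22Rv1 cells pretreated 2 h with test agents, then stimulated 24 h with 20 nM pregnenolone; AR, TMPRSS2 and PSA mRNA measured by RT-qPCR, given as ratio to pregnenolone-free control.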

[14] = tested on: CWR22R; test: Inhibition of TMPRSS2 mRNA expression in human 22Rv1 cells at 10 uM pre-incubated for 2 hrs before pregnenolone stimulation for 24 hrs by RT-qPCR analysis; assay type: functional, cell-based; outline: as §1
[15] = tested on: CWR22R; test: Inhibition of PSA mRNA expression in human 22Rv1 cells at 10 uM pre-incubated for 2 hrs before pregnenolone stimulation for 24 hrs by RT-qPCR analysis; assay type: functional, cell-based; outline: as §1
[16] = tested on: PC-3; conditions: Homo sapiens, at 10 µM
[17] = tested on: CWR22R; test: Induction of apoptosis in human 22Rv1 cells pre-incubated for 2 hrs before addition of pregnenolone for 24 hrs; assay type: functional, cell-based
[18] = tested on: CWR22R; test: Induction of ROS generation in human 22Rv1 cells at 10 uM by DCFH-DA dye based flow cytometric analysis; assay type: functional, cell-based
Outline: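 22Rv1 cells exposed 3 h to 10 μM inhibitor and/or abiraterone, or 50 μM enzalutamide; intracellular ROS by flow cytometry as DCF-positive cells, percent of vehicle control.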

## N=c1oc2c(O)cccc2cc1C(=O)Nc1ccccc1
[1]
  IC50: 36 nM
[2]
  Activity: inactive

## N=c1oc2c(O)cccc2cc1C(=O)Nc1ccccc1C(F)(F)F
[3]
  IC50: 75 nM
[1]
  IC50: 20 nM
[4]
  IC50: > 10000 nM
[5]
  IC50: > 10000 nM
[6]
  IC50: > 10000 nM
[7]
  Ratio IC50: > 500
[8]
  Ratio IC50: > 500
[9]
  Ratio IC50: > 500
[10]
  Ratio IC50: 4

## N=c1oc2c(O)cccc2cc1C(=O)Nc1cccc(F)c1
[3]
  IC50: 370 nM
[1]
  IC50: 29 nM
[4]
  IC50: > 10000 nM
[5]
  IC50: > 10000 nM
[6]
  IC50: > 10000 nM
[7]
  Ratio IC50: > 340
[8]
  Ratio IC50: > 340
[9]
  Ratio IC50: > 340
[10]
  Ratio IC50: 13
[2]
  Activity: inactive

## COc1cccc2cc(C(=O)Nc3ccc(F)cc3)c(=N)oc12
[1]
  IC50: > 10000 nM

## N=c1oc2ccc(O)cc2cc1C(=O)Nc1ccc(F)cc1
[1]
  IC50: > 10000 nM

## N=c1oc2c(O)cccc2cc1C(=O)Nc1cccc(Cl)c1
[3]
  IC50: 120 nM
[1]
  IC50: 46 nM
[4]
  IC50: > 10000 nM
[5]
  IC50: > 10000 nM
[6]
  IC50: > 10000 nM
[7]
  Ratio IC50: > 220
[8]
  Ratio IC50: > 220
[9]
  Ratio IC50: > 220
[10]
  Ratio IC50: 3
[2]
  Activity: inactive

## N=c1oc2c(O)cccc2cc1C(=O)Nc1ccc(O)cc1
[1]
  IC50: > 10000 nM
[2]
  Activity: inactive

## N=c1oc2c(O)cccc2cc1C(=O)Nc1ccccc1Cl
[3]
  IC50: 34 nM
[1]
  IC50: 56 nM
[4]
  IC50: > 10000 nM
[5]
  IC50: > 10000 nM
[6]
  IC50: > 10000 nM
[7]
  Ratio IC50: > 180
[8]
  Ratio IC50: > 180
[9]
  Ratio IC50: > 180
[10]
  Ratio IC50: 0.6
[2]
  Activity: inactive

## Cc1ccccc1NC(=O)c1cc2cccc(O)c2oc1=N
[1]
  IC50: 52 nM

## Cc1cccc(NC(=O)c2cc3cccc(O)c3oc2=N)c1
[1]
  IC50: 55 nM

## N=c1oc2cc(O)ccc2cc1C(=O)Nc1ccc(F)cc1
[1]
  IC50: > 10000 nM

## COC[C@H]1OC(=O)c2coc3c2[C@@]1(C)C1=C(C3=O)[C@@H]2CCC(=O)[C@@]2(C)C[C@H]1OC(C)=O
[11]
  inhibition: Active

## N=c1oc2c(O)cccc2cc1C(=O)Nc1ccc(Cl)cc1
[1]
  IC50: 52 nM
[2]
  Activity: inactive

## CC(C)C(=O)Nc1ccc([N+](=O)[O-])c(C(F)(F)F)c1
[12]
  inhibition: Active
[13]
  inhibition: Active
[14]
  inhibition: Active
[15]
  inhibition: Active

## N=c1oc2c(O)cccc2cc1C(=O)Nc1cccc(C(F)(F)F)c1
[1]
  IC50: 50 nM

## CC(C)c1ccccc1NC(=O)c1cc2cccc(O)c2oc1=N
[1]
  IC50: 30 nM

## N#CC(=C(/N)Sc1ccccc1N)/C(C#N)=C(\N)Sc1ccccc1N
[16]
  inhibition: inactive

## CCc1ccccc1NC(=O)c1cc2cccc(O)c2oc1=N
[1]
  IC50: 21 nM
[2]
  Activity: inactive

## N=c1oc2c(O)cccc2cc1C(=O)Nc1ccccc1F
[1]
  IC50: 64 nM
[2]
  Activity: inactive

## N=c1oc2c(O)cccc2cc1C(=O)Nc1cc(F)c(F)c(F)c1
[1]
  IC50: 47 nM
[2]
  Activity: inactive

## N=c1oc2c(O)cccc2cc1C(=O)Nc1ccc(C(F)(F)F)cc1C(F)(F)F
[1]
  IC50: 58 nM

## N=c1oc2cccc(O)c2cc1C(=O)Nc1ccc(F)cc1
[1]
  IC50: 370 nM

## CC(C)c1cccc(NC(=O)c2cc3cccc(O)c3oc2=N)c1
[1]
  IC50: 47 nM

## C[C@]12CC[C@H](O)CC1=CC[C@@H]1[C@@H]2CC[C@]2(C)C(c3cccnc3)=CC[C@@H]12
[12]
  inhibition: Active
[13]
  inhibition: Active
[14]
  inhibition: Active
[15]
  inhibition: Active
[17]
  Activity: Active
[18]
  Activity: Active

## N=c1oc2c(O)cccc2cc1C(=O)Nc1ccccc1O
[1]
  IC50: > 10000 nM
[2]
  Activity: inactive

## N=c1oc2c(O)cccc2cc1C(=O)Nc1ccc(F)c(F)c1
[1]
  IC50: 220 nM
[2]
  Activity: inactive

## CCc1ccc(NC(=O)c2cc3cccc(O)c3oc2=N)cc1
[1]
  IC50: 45 nM
[2]
  Activity: inactive

## N=c1oc2c(O)cccc2cc1C(=O)Nc1ccc(C(F)(F)F)cc1
[1]
  IC50: 24 nM

## N=c1oc2c(O)cccc2cc1C(=O)Nc1cccc(O)c1
[1]
  IC50: 60 nM
[2]
  Activity: inactive
